Data from ChEMBL document CHEMBL4118052, “Involvement of the Glucocorticoid Receptor in Pro-inflammatory Transcription Factor Inhibition by Daucane Esters from Laserpitium zernyi” (J Nat Prod, 2017).

Columns and labels:
[1] = target: T1, Glucocorticoid receptor (Homo sapiens) (UniProt P04150); experiment: Modulation of glucocorticoid receptor in human A549 cells assessed as 0.01 uM dexamethasone-induced GRE-driven promoter activity at 30 uM by luciferase reporter gene assay (reference value: 100%); type: cell-based
T1 sequence (whole entry): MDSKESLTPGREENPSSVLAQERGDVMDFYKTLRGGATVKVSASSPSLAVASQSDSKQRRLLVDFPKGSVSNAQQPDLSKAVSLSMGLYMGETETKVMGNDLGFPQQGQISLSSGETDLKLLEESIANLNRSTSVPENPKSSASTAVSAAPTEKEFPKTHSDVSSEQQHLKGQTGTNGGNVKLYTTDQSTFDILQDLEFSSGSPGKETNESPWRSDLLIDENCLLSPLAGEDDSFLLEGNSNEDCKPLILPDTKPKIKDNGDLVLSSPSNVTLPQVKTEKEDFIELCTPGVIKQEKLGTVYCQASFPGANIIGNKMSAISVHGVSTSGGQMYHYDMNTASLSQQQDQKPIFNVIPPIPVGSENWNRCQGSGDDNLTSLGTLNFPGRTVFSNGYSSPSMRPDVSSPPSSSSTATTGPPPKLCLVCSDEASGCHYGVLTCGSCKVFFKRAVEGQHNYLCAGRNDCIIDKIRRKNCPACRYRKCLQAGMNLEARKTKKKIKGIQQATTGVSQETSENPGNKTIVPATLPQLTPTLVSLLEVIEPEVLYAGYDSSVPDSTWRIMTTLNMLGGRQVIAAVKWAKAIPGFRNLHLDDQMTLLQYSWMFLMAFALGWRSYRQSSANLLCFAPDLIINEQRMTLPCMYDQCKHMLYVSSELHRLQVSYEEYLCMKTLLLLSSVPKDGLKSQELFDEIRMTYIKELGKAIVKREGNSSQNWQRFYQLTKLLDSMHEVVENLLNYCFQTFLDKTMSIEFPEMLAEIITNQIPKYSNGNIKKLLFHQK
Summary of the method: (§1)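 A549 cells with a stably integrated GRE-dependent promoter-luciferase construct. Compound at 10 or 30 μM given together with dexamethasone at 0.1 or 0.01 μM. Luciferase expressed as % of Dex-induced expression with solvent alone. Mean ± SD of ≥3 independent replicates.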

[2] = target: T1, Glucocorticoid receptor (Homo sapiens); experiment: Modulation of glucocorticoid receptor in human A549 cells assessed as 0.01 uM dexamethasone-induced GRE-driven promoter activity at 10 uM by luciferase reporter gene assay (reference value: 100%); type: cell-based; summary of the method: as §1
[3] = target: T1, Glucocorticoid receptor (Homo sapiens); experiment: (§2) Modulation of glucocorticoid receptor in human A549 cells harboring NFkB-Luc assessed as reduction in TNFalpha-induced NFkB activity preincubated for 1 hr followed by TNFalpha stimulation measured after 5 hrs by luciferase reporter gene assay; type: cell-based
Summary of the method: (§3)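 A549 cells with stably integrated NF-κB-Luc (9000/well, 24 h) given compound at 10, 30 or 60 μM, dexamethasone 1 μM or solvent for 1 h. TNF (200 IU/mL) induction for 5 h, then luciferase read. Values as % of TNF-induced solvent control; four independent replicates; one-way ANOVA.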

A549 [4] = experiment: Cytotoxicity against PMA stimulated human A549 cells harboring AP-1-Luc assessed as reduction in cell viability preincubated for 1 hr followed by PMA stimulation measured after 5 hrs by Cell-Titer Glo assay; type: cell-based; details: a549, 5 h
Summary of the method: (§4)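 AP-1-Luc A549 cells (9000/well) incubated 24 h, then compound (10, 30, 60 μM) or solvent added. PMA induction 1 h later, 5 h further incubation. Viability by Cell Titer Glo ATP luminescence. Solvent group treated with PMA set as 100%.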

A549 [5] = experiment: Cytotoxicity against TNFalpha stimulated human A549 cells harboring NFkB-Luc assessed as reduction in cell viability preincubated for 1 hr followed by TNFalpha stimulation measured after 5 hrs by Cell-Titer Glo assay; type: cell-based; details: a549, 5 h
Summary of the method: (§5)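 A549 cells with stably integrated NF-κB-Luc seeded at 9000/well for 24 h, then exposed to compound (10, 30, 60 μM) or solvent. TNF given 1 h later, 5 h incubation. Cell Titer Glo ATP readout, with TNF-treated solvent group as 100%.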

[6] = target: T1, Glucocorticoid receptor (Homo sapiens); experiment: Modulation of glucocorticoid receptor in human A549 cells harboring AP-1-Luc assessed as reduction in PMA-induced AP-1 activity preincubated for 1 hr followed by PMA stimulation measured after 5 hrs by luciferase reporter gene assay; type: cell-based
Summary of the method: (§6)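 AP-1-Luc A549 cells (9000/well, 24 h) pretreated 1 h with compound (10–60 μM), dexamethasone 1 μM or solvent, then PMA-induced for 5 h. Luciferase activity as % of PMA-induced solvent group. One-way ANOVA with Tukey test.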

[7] = target: T1, Glucocorticoid receptor (Homo sapiens); experiment: Modulation of glucocorticoid receptor in human A549 cells assessed as 0.1 uM dexamethasone-induced GRE-driven promoter activity at 30 uM by luciferase reporter gene assay (reference value: 100%); type: cell-based; summary of the method: as §1
[8] = target: T1, Glucocorticoid receptor (Homo sapiens); experiment: Modulation of glucocorticoid receptor in human A549 cells assessed as 0.1 uM dexamethasone-induced GRE-driven promoter activity at 10 uM by luciferase reporter gene assay (reference value: 100%); type: cell-based; summary of the method: as §1
A549 [9] = experiment: Cytotoxicity against PMA stimulated human A549 cells harboring AP-1-Luc assessed as reduction in cell viability at 60 uM preincubated for 1 hr followed by PMA stimulation measured after 5 hrs by Cell-Titer Glo assay relative to control; type: cell-based; details: a549, 5 h; summary of the method: as §4
A549 [10] = experiment: Inhibition of TNFalpha-induced NFkB activity in GR knockout human A549 cells harboring NFkB-Luc assessed as NFkB activity at 30 uM preincubated for 1 hr followed by TNFalpha stimulation measured after 5 hrs by luciferase reporter gene assay (reference value: 100%); type: functional; parameters: scale not given: the % may be the effect or the level left
Summary of the method: (§7)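 GR-knockout A549 cells carrying stably integrated NF-κB-Luc. Pretreatment 1 h with compound (30 μM) or dexamethasone (1 μM), then TNF (200 IU/mL) for 5 h. Luciferase luminescence as % of TNF-induced solvent control.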

[11] = Cytotoxicity against PMA stimulated human A549 cells harboring AP-1-Luc assessed as cell viability at 30 uM preincubated for 1 hr followed by PMA stimulation measured after 5 hrs by Cell-Titer Glo assay (reference value: 100%); type: cell-based; details: read-out: Activity; summary of the method: as §4
A549 [12] = experiment: Cytotoxicity against TNFalpha stimulated human A549 cells harboring NFkB-Luc assessed as reduction in cell viability at 60 uM preincubated for 1 hr followed by TNFalpha stimulation measured after 5 hrs by Cell-Titer Glo assay relative to control; type: cell-based; details: a549, 5 h; summary of the method: as §5
A549 [13] = experiment: Cytotoxicity against GR knockout human A549 cells harboring Neo-Luc assessed as reduction in cell viability at 60 uM by Cell-Titer Glo assay relative to control; type: cell-based; details: a549, 60 µM
Summary of the method: (§8)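 NeoLuc A549 cells (9000/well) incubated 24 h, then test compound or solvent added; viability by Cell Titer Glo ATP luminescence, run by the same protocol as the reporter assays. Solvent-treated control taken as 100%.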

[14] = Cytotoxicity against TNFalpha stimulated human A549 cells harboring NFkB-Luc assessed as cell viability at 30 uM preincubated for 1 hr followed by TNFalpha stimulation measured after 5 hrs by Cell-Titer Glo assay (reference value: 100%); type: cell-based; details: read-out: Activity; summary of the method: as §5
[15] = Cytotoxicity against GR knockout human A549 cells harboring Neo-Luc assessed as cell viability at 30 uM by Cell-Titer Glo assay (reference value: 100%); type: cell-based; details: read-out: Activity; summary of the method: as §8
[16] = target: T1, Glucocorticoid receptor (Homo sapiens); experiment: Modulation of glucocorticoid receptor in human A549 cells harboring AP-1-Luc assessed as reduction in PMA-induced AP-1 activity by measuring AP-1 activity at 60 uM preincubated for 1 hr followed by PMA stimulation measured after 5 hrs by luciferase reporter gene assay (reference value: 100%); type: cell-based; parameters: scale not given: the % may be the effect or the level left; summary of the method: as §6
[17] = target: T1, Glucocorticoid receptor (Homo sapiens); experiment: Modulation of glucocorticoid receptor in human A549 cells assessed as TNFalpha-induced CCL2 production at 30 uM preincubated for 1 hr followed by TNFalpha stimulation measured after 5 hrs by ELISA (reference value: 100%); type: cell-based
Summary of the method: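 Basal (non-reporter) A549 cells treated with compound at 30 μM, then TNF (200 IU/mL). CCL2 protein in medium measured by ELISA, as % of TNF-treated solvent control. Mean ± SD of three independent replicates; Student's t test.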

[18] = target: T1, Glucocorticoid receptor (Homo sapiens); experiment: as §2, with “activity by measuring NFkB activity at 60 uM” for “activity”, “assay (reference value: 100%)” for “assay”; type: cell-based; parameters: scale not given: the % may be the effect or the level left; summary of the method: as §3
[19] = Cytotoxicity against PMA stimulated human A549 cells harboring AP-1-Luc assessed as cell viability at 60 uM preincubated for 1 hr followed by PMA stimulation measured after 5 hrs by Cell-Titer Glo assay (reference value: 100%); type: cell-based; details: read-out: Activity; summary of the method: as §4
[20] = Cytotoxicity against TNFalpha stimulated human A549 cells harboring NFkB-Luc assessed as cell viability at 60 uM preincubated for 1 hr followed by TNFalpha stimulation measured after 5 hrs by Cell-Titer Glo assay (reference value: 100%); type: cell-based; details: read-out: Activity; summary of the method: as §5
[21] = Cytotoxicity against GR knockout human A549 cells harboring Neo-Luc assessed as cell viability at 60 uM by Cell-Titer Glo assay (reference value: 100%); type: cell-based; details: read-out: Activity; summary of the method: as §8
A549 [22] = experiment: Inhibition of TNFalpha-induced NFkB activity in GR knockout human A549 cells harboring NFkB-Luc assessed as NFkB activity at 1 uM preincubated for 1 hr followed by TNFalpha stimulation measured after 5 hrs by luciferase reporter gene assay (reference value: 100%); type: functional; parameters: scale not given: the % may be the effect or the level left; summary of the method: as §7

| Structure (SMILES) | Activity [1] [%] | Activity [2] [%] | Activity [3] | Activity (A549 [4]) | Activity (A549 [5]) | Activity [6] | Activity [7] [%] | Activity [8] [%] | Activity (A549 [9]) | Activity (A549 [10]) [%] | viability at 5 h, 30 µM [11] [%] | Activity (A549 [12]) | Activity (A549 [13]) | viability at 5 h, 30 µM [14] [%] | viability at 30 µM [15] [%] | Activity [16] [%] | Activity [17] [%] | other results |
| --- | --- | --- | --- | --- | --- | --- | --- | --- | --- | --- | --- | --- | --- | --- | --- | --- | --- | --- |
| C/C=C(/C)C(=O)O[C@H]1C[C@@](C)(O)C(=O)[C@@H](OC(=O)/C(C)=C\C)[C@@]2(C)CC[C@@](O)(C(C)C)[C@H]12 | 83.5 | > 90 | Dose-dependent effect | Dose-dependent effect | Dose-dependent effect | Dose-dependent effect | > 90 | > 90 |  |  |  |  |  |  |  |  |  |  |
| C/C=C(/C)C(=O)O[C@@H]1C[C@@](O)(C(C)C)[C@@H]2CCC(C)=C[C@@H](O)[C@]21C | 77 | > 90 | Dose-dependent effect | Dose-dependent effect | Dose-dependent effect | Dose-dependent effect | 80.9 | > 90 | <= 10% | 91.8 | > 97 | <= 10% | <= 10% | > 97 | > 97 |  |  |  |
| C/C=C(/C)C(=O)O[C@@H]1C=C(C)CC[C@]2(O)[C@@H](C(C)C)CC(=O)[C@]12C | 80.4 | > 90 | Dose-dependent effect | Dose-dependent effect | Dose-dependent effect | Dose-dependent effect | 74.5 | > 90 | <= 10% |  | > 97 | <= 10% | <= 10% | > 97 | > 97 | 41.4 | 70.1 |  |
| C/C=C(/C)C(=O)O[C@@H]1C[C@@](O)(C(C)C)[C@@H]2CCC(C)=C[C@@H](OC(C)=O)[C@]21C | 48.9 | 70.1 | Dose-dependent effect | Dose-dependent effect | Dose-dependent effect | Dose-dependent effect | 67.1 | 78 |  | 83.6 | > 95 |  |  | > 95 | > 95 | 41 | 72.1 | Activity [18]: 52%; viability at 5 h, 60 µM [19]: 93.4%; viability at 5 h, 60 µM [20]: 97.3%; viability at 60 µM [21]: 90% |
| C[C@@H]1C[C@H]2[C@@H]3CCC4=CC(=O)C=C[C@]4(C)[C@@]3(F)[C@@H](O)C[C@]2(C)[C@@]1(O)C(=O)CO [DEXAMETHASONE] |  |  |  |  |  |  |  |  |  |  |  |  |  |  |  |  |  | Activity (A549 [22]): 97.2% |
| C/C=C(/C)C(=O)O[C@@H]1C[C@@](O)(C(C)C)[C@@H]2CC=C(C)C(=O)[C@@H](O)[C@]21C | 52.8 | > 90 | Dose-dependent effect | Dose-dependent effect | Dose-dependent effect | Dose-dependent effect | 71.6 | > 90 |  |  |  |  |  |  |  |  |  |  |
